Laboratory results taken from ChEMBL document CHEMBL3232877, “Synthesis and activity of tumor-homing peptide iRGD and histone deacetylase inhibitor valproic acid conjugate” (2014).
Positions of bridges follow the written chain, without caps; N, C: chain ends. Residues, ends and D or L forms follow the SMILES beside them. *: point of attachment. Pentanoyl(2-Pr) = CCCC(CCC)C(=O)*

How the values were obtained:
Assay type in all cases: functional
DU-145 [1] = test: Cell cycle arrest in human DU145 cells assessed as accumulation of cells at G1 phase at 1.5 mM after 24 hrs by flow cytometry (Rvb =64.7 %)
DU-145 [2] = test: Cell cycle arrest in human DU145 cells assessed as accumulation of cells at G2 phase at 1.5 mM after 24 hrs by flow cytometry (reference value: 22.1 %)
DU-145 [3] = test: Cytotoxicity against human DU145 cells assessed viable cells at 0.5 mM after 72 hrs by CCK-8 assay (reference value: 99.97 +/- 0.84 %)
Procedure, shortened: (§1)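 DU-145 cells exposed 72 h to drug or drug equivalent at 0.5 mM or 1.5 mM. Viable cells read by CCK-8, absorbance 450 nm (630 nm reference). Viability % = treated viable cells / mean of untreated group (set 100%); reported as mean ± SEM; one-way ANOVA with Tukey test.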

DU-145 [4] = test: Cytotoxicity against human DU145 cells assessed viable cells at 1.5 mM after 72 hrs by CCK-8 assay (reference value: 100.00 +/- 2.47 %); procedure, shortened: as §1

CCCC(CCC)C(=O)NCC(=O)N[C@@H](Cc1ccccc1)C(=O)N[C@@H](CC(C)C)C(=O)NCC(=O)N[C@H]1CSSC[C@@H](C(N)=O)NC(=O)[C@H](CC(=O)O)NC(=O)[C@@H]2CCCN2C(=O)CNC(=O)[C@H](CCCCN)NC(=O)[C@H](CC(=O)O)NC(=O)CNC(=O)[C@H](CCCNC(=N)N)NC1=O ({Pentanoyl(2-Pr)}-GFLGCRGDKGPDC-NH2; disulfide 5-13)
Activity (DU-145 [1]): 76.3%
Activity (DU-145 [2]): 15.7%
Activity (DU-145 [3]): 69.3%
Activity (DU-145 [4]): 38.96%

CCCC(CCC)C(=O)O [VALPROIC ACID]
Activity (DU-145 [1]): 62.5%
Activity (DU-145 [2]): 25.8%
Activity (DU-145 [3]): 99.56%
Activity (DU-145 [4]): 79.87%

CC(C)C[C@H](NC(=O)[C@H](Cc1ccccc1)NC(=O)CN)C(=O)NCC(=O)N[C@H]1CSSC[C@@H](C(N)=O)NC(=O)[C@H](CC(=O)O)NC(=O)[C@@H]2CCCN2C(=O)CNC(=O)[C@H](CCCCN)NC(=O)[C@H](CC(=O)O)NC(=O)CNC(=O)[C@H](CCCNC(=N)N)NC1=O (H-GFLGCRGDKGPDC-NH2; disulfide 5-13)
Activity (DU-145 [1]): 73.7%
Activity (DU-145 [2]): 17.7%
Activity (DU-145 [3]): 70.52%
Activity (DU-145 [4]): 58.67%
